From ChEMBL document CHEMBL3244043, “Nucleoside 5'-monophosphate analogues. Synthesis of 5'-sulfamino-5'-deoxynucleosides” (J Med Chem, 1978) come the findings set out here.

The structures appear in SMILES notation. Activity calls are given as the source filed them. No cut-off for these calls is given here. Where only a bound is given, the exact number is not on record here.

Series [1] can be described thus: Stability of the compound in NaOH assessed as cleavage of sulfamino group at 23 degC after 24 hrs. In kind it is physicochemical. A digest of the protocol: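 Compound exposed to 0.1 M NaOH at 23 °C for 24 h, then examined for any cleavage of the 5'-sulfamino group.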
The nature of series [2]: Drug degradation in HCl assessed as hydrolysis of 5'-sulfamino group to form amino nucleoside at 23 degC after 24 hrs. Type of series: physicochemical. Conditions: read-out: Drug degradation. The method, boiled down: (§1)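 Compound held in 0.1 M HCl at 23 °C for 24 h. Hydrolysis reported as percent cleavage of the 5'-sulfamino group, giving the amino nucleoside, and of the glycosidic bond, giving adenine.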

Series [3] relates to Human alphaherpesvirus 1. Description: Antiviral activity against Herpes simplex virus type 1 infected in African green monkey CV1 cells assessed as inhibition of viral replication at 1 x 10^-5 M relative to control. Type of series: functional. As to conditions: Human alphaherpesvirus 1, CV-1.
Series [4] has as its system Human alphaherpesvirus 1. The series is described as follows: Antiviral activity against Herpes simplex virus type 1 infected in African green monkey CV1 cells assessed as inhibition of viral replication at 1 x 10^-4 M relative to control. Type of series: functional. As to conditions: Human alphaherpesvirus 1, CV-1.
For series [5], the system named is Enterococcus faecalis. Description: Antibacterial activity against Streptococcus faecalis assessed as growth inhibition at 1 x 10^-3 M relative to control. Type of series: functional. Conditions: read-out: GI.
In series [6] the test system is Escherichia coli. The series is described as follows: Antibacterial activity against Escherichia coli K-12 assessed as growth inhibition at 1 x 10^-3 M relative to control. Type of series: functional. As to conditions: read-out: GI.
In series [7] the test system is Escherichia coli. Description: Antibacterial activity against Escherichia coli B assessed as growth inhibition at 1 x 10^-3 M relative to control. Type of series: functional. Conditions: read-out: GI.
For series [8], the system named is L1210. The series is described as follows: Cytotoxicity against mouse L1210 cells assessed as growth inhibition at 1 x 10^-3 M. In kind it is functional, cell-based.
For series [9], the system named is L1210. The series is described as follows: Cytotoxicity against mouse L1210 cells assessed as cell growth at 1 x 10^-4 M. Type of series: functional, cell-based.
A short description of series [10]: Cytotoxicity against African green monkey CV1 cells assessed as effect on cell growth at 1 x 10^-4 M. Type of series: cell-based. As to conditions: chlorocebus aethiops, cv-1, 100 µM.
Series [11] in a line: Drug degradation in HCl assessed as hydrolysis of glycosidic linkage to form adenine at 23 degC after 24 hrs. In kind it is physicochemical. Conditions: read-out: Drug degradation. The method, boiled down:
as §1

The test system of series [12] is Human alphaherpesvirus 1. The series is described as follows: Antiviral activity against Herpes simplex virus type 1 infected in African green monkey CV1 cells assessed as inhibition of viral replication at 10^-4 M. Type of series: functional, organism-based. As to conditions: CV-1.

With `Cc1cn([C@H]2C[C@H](O)[C@@H](CNS(=O)(=O)O)O2)c(=O)[nH]c1=O`, the Stability entry in [1] is given as “Stable”. The degraded at 24 h in series [2] was found to be 2.4%. Moreover, the inhibition at 10 µM in series [3] was found to be 35%. The inhibition at 100 µM in [4] amounted to 70%. Moreover, the inhibition of growth at 1000 µM in [5], in [6] and in series [7] was < 10% throughout. Further, the “growth inhibition (GI)” value in [8] is “inactive”. In addition, the result in series [9] was inactive. Further, the Activity entry in [10] was “Non-toxic”.
As for `Nc1ncnc2c1ncn2[C@@H]1O[C@H](CNS(=O)(=O)O)[C@@H](O)[C@H]1O`, in series [1], the Stability result is on record as “Stable”. Also, the degraded at 24 h in series [2] worked out at 0.75%; in series [11], 16%. In addition, the inhibition entry in series [12] was “inactive”. Further, the inhibition of growth at 1000 µM in series [5], in series [6] and in [7] was < 10% each time. In series [8], the “growth inhibition (GI)” value is “inactive”. Further, the result in series [9] was inactive.

As a reminder, the inhibition is the percentage by which the read-out fell short of the control.
